In the library only some 4.2% were active in any assay of this set; here they are far more common.
HDAC3 inh: human HDAC3 inhibition. AID 2718. recombinant HDAC3, fluorogenic peptide/trypsin coupled, fluorescence. 320,000 compounds, 0.15% hits. O15379. inhibition, % at 8.3 µM; in the data active means inhibition above about 26%, passing the limit was not always enough
PfM18AAP inh: PfM18AAP enzyme inhibition; recombinant PfM18AAP, H-Glu-NHMec fluorogenic cleavage; AID 1822; 290,000 compounds, 1.2% hits; inhibition, % at 7.35 µM;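 active means inhibition above the campaign mean inhibition over all tested compounds plus 3 SD, cut at about 28% in these data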;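 further: 0% = plate median of test compound wells and 100% = 2 mM ZnCl2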
AHR act: activators of human aryl hydrocarbon receptor. P35869. AHR-responsive luciferase reporter cells, luminescence. activation, % at 5 µM. 320,000 compounds, 2.5% hits. AID 2796; in the data active means activation above about 47%;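 further: 0% = vehicle wells and 100% = reference agonist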
GAA850 FXN act: increases GAA850 frataxin promoter reporter activity; HEK293 lucGAA850 FXN promoter luciferase reporter, 24 h; percent of 10 µM SAHA response; activation, % at 6 µM; 360,000 compounds, 0.56% hits; AID 540364;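 active means activation above the average of all compounds screened plus 3 SD, cutoff fixed separately per campaign, cut at about 7.5% in these data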;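 further: 0% = DMSO wells and 100% = 10 µM SAHA wells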
SENP1 FRET inh: inhibitors of human SENP1 SUMO protease catalytic domain; Q9P0U3; recombinant SENP1 catalytic domain, CyPet-SUMO1-YPet FRET cleavage; inhibition, % at 10 µM; 360,000 compounds, 0.21% hits; AID 624204;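 active means inhibition at least 30% at 10 µM, raw YFP signal under a set limit, fluorescence ratio 0.5 to 1.5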;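 further: 0% = enzyme with DMSO and 100% = no enzyme wells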
Target sequence (Q9P0U3 419-644 limits assumed): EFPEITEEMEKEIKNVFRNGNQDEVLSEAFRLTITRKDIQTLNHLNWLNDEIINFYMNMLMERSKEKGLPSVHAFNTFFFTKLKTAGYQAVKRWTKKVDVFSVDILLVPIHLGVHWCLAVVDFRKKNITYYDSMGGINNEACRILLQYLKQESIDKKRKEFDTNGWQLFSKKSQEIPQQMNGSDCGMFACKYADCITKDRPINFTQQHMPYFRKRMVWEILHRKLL
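Test system: recombinant human SENP1 catalytic domain, His6-tagged / Medium: pH 8 Tris buffer with EDTA, NaCl, BME, BSA, NP40, catalase / Also added: SUMO1 FRET substrate flanked by Cypet and Ypet, 25 nM / Times: 50 min reaction at room temperature / Signal: FRET, CFP and YFP emission / Control set: no-enzyme low control and enzyme-plus-DMSO high control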
Fh CTSL1 inh: blocks F. hepatica cathepsin L1 in PFM18AAP counter-screen. recombinant F. hepatica cathepsin L1, Z-Leu-Arg-MCA fluorescence. inhibition, % at 5.96 µM. 300,000 compounds, 0.49% hits. AID 1906;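 active means inhibition above the mean of all tested compounds plus 3 SD, set per screening campaign, cut at about 17% in these data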;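 further: 0% = plate median of test compound wells and 100% = 1 µM Z-Phe-Ala-diazomethylketone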
* marks the source's active call; other numbers are inactive results; . = no result shown.

SMILES	HDAC3 inh	PfM18AAP inh	AHR act	GAA850 FXN act	SENP1 FRET inh	Fh CTSL1 inh
O=C(NCc1nnc(SCC(=O)N2CCN(c3ccccc3)CC2)o1)c1ccc(F)cc1	1	0	1	-1	2	5
COc1ccc(-c2noc(-c3ccccc3F)n2)cc1	7	4	48*	4	1	2
COc1ccc(C(=O)n2nc(-c3ccco3)nc2N)cc1	84*	8	4	0	5	-3
Cn1c(=O)cc(Nc2ccccc2)[nH]c1=O	-2	0	2	1	-5	5
O=C(Nc1ccc2c(c1)OCO2)N1CCCc2ccccc21	-4	8	56*	1	5	-1
COc1ccc(/C(C)=N/Nc2nc3ccccc3n3cnnc23)cc1OC	6	4	61*	.	.	-2
C[C@H](NC(=O)c1nc[nH]c1C(=O)N[C@@H](Cc1ccccc1)C(=O)OCc1ccccc1)C(=O)OC(C)(C)C	31*	-11	1	-1	1	6
COC(=O)c1ccc(COC(=O)C2CCN(S(=O)(=O)c3c(C)cc(C)cc3C)CC2)o1	.	.	.	1	1	.
OC(CN1CCCCC1)c1ccc2c3c(cccc13)CC2 (stereo unspecified)	.	.	.	1	1	.
CCCCC1CC(=O)NC1(C(=O)OCC)C(=O)OCC (stereo unspecified)	.	.	.	1	2	.
Cc1nc2c(N=Nc3ccccc3F)c(N)nn2c(N)c1C#N	2	-9	60*	2	2	4
COc1ccc(Cl)cc1NC(=O)c1noc(C)c1[N+](=O)[O-]	0	5	55*	4	-1	3
O=C1NC[C@@H](CCCCN2CCN(CC3CCCCC3)C(=O)C2=O)N(CCC2CCCCC2)C1=O	.	.	.	.	1	.
Cc1ccc(NC(=O)c2ccccc2F)c(NC(=O)c2ccccc2F)c1	-3	.	73*	4	2	1
COc1ccc(Nc2nc(N)c([N+](=O)[O-])c(NCCO)n2)cc1	18	-13	21	3	3	2
S=C(NCCc1ccccc1)Nc1ccc(N2CCCCC2)cc1	2	11	3	5	4	-5
Oc1ccc(Br)cc1-c1cc(-c2ccccc2)n[nH]1	13	2	61*	3	2	6
COc1cc(/C=C(\C#N)C(N)=O)ccc1OCc1c(C)no[n+]1[O-]	1	-6	2	1	-11	-2
O=C(NNC(=O)c1csc(-c2cnccc2C(F)(F)F)n1)c1ccc(C(F)(F)F)cc1	0	-13	15	1	1	23*
COc1cc(/C=C2\CCn3c2nc2cc(C(=O)O)ccc2c3=O)ccc1OC(F)F	.	-16	15	1	-1	6
O=C(OC1CCCCC1)c1ccc(NC(=O)C2CCCCC2)cc1	-1	-14	1	2	3	2
O=C(Nc1ccccc1)c1csc(-c2ccccc2)n1	11	0	68*	3	0	-1
Nc1ccc(C#Cc2ccc3c(=O)c4ccccc4oc3c2)cc1	3	8	27	2	-25	1
CC(C)C(=O)Nc1cccc(-c2csc(-c3ccccc3)n2)c1	10	-10	68*	4	1	-1
CCCCNC(=O)CN(Cc1ccco1)S(=O)(=O)c1ccc(C(C)=O)cc1	.	.	-1	2	-1	.
SMILES	HDAC3 inh	PfM18AAP inh	AHR act	GAA850 FXN act	SENP1 FRET inh	Fh CTSL1 inh
COc1ccc(CCC(=O)O)c(C(CC(=O)O)C(=O)O)c1OS(=O)(=O)c1ccc(C)cc1 (stereo unspecified)	.	.	.	-2	2	.
Cn1c2ccccc2c2n[nH]c(=S)nc21	5	-2	75*	3	4	2
C[C@H](CO)N1C[C@H](C)[C@@H](CN(C)S(=O)(=O)c2cn(C)cn2)OCc2cnnn2CCCC1=O	.	.	.	-1	-1	.
O=S(=O)(Nc1nc2ccccc2nc1Cl)c1ccc(Cl)cc1	-2	-4	-1	-3	-16	2
CC(C)(C)C(=O)Nc1ccc(C(=O)OC2CCCCC2)cc1	-2	-7	1	10*	-1	2
COC(=O)c1sccc1-n1cc2c(c1-c1ccccc1)c(=O)n(C)c(=O)n2C	.	.	.	.	2	.
CC(=O)Nc1ccc(S(=O)(=O)Nc2nc3ccccc3nc2N2CCCCCC2)cc1	-5	6	-2	-3	-22	-1
Oc1ccc(/C=N/NC(=S)Nc2cccnc2)c(O)c1	12	27	60*	3	-27	4
O=[N+]([O-])c1ccc(-c2ccc(/C=N/Nc3nc(N4CCCC4)nc(N4CCCC4)n3)o2)cc1	-1	-2	0	2	-26	1
O=c1[nH]c(Nc2ccccc2)cc2ccccc12	-2	9	3	2	12	105*
CCCCN(CCCC)Cc1cc(=O)oc2cc(OC)c(Cl)cc12	.	.	.	.	-9	.
Cn1c2ccccc2c2nnc(SCC(=O)Nc3cccc(O)c3)nc21	-1	8	66*	3	0	0
COc1ccccc1NC(=O)c1nnn(CC(=O)Nc2ccccc2)c1N	5	0	47*	2	-1	-3
c1ccc(-n2ncc3c(N4CCN(CCOc5cccc6ccccc56)CC4)ncnc32)cc1	-13	1	49*	0	-1	4
COc1cccc(CNc2ncnc3ccc(-c4c(C)noc4C)cc23)c1	2	.	8	-3	1	.
CCc1cc2c(=O)c(-c3cscn3)coc2cc1O	3	-9	74*	0	-3	-1
Clc1ccc(-c2c[nH]c3ccccc23)nn1	4	-9	23	4	-3	-2
CC/C=C\C/C=C\C/C=C\CCCCCCCC(=O)O	9	.	1	0	-6	26*
Cc1cc(=O)n2nc(N3CCCC(C(=O)N4CCN(c5ccccc5)CC4)C3)sc2n1 (stereo unspecified)	1	0	-2	1	0	17*
N#C/C(=C(/O)CCl)c1nc2c(s1)CCc1ccccc1-2	9	-6	67*	-1	-18	-2
Cc1nc2nc(CCNS(=O)(=O)c3ccc(Cl)cc3)cn2nc1C	-1	-7	0	0	-83	30*
O=C1Cc2ccccc2C(=O)N1	.	.	.	.	-9	.
COc1ccc(Nc2nc(N)nc(CSc3nc(C)cc(C)n3)n2)cc1	5	-10	28	6	1	2
CC(=O)N1CCc2cc(S(=O)(=O)NC(Cc3ccccc3)C(=O)O)ccc21 (stereo unspecified)	2	-16	-2	0	0	5
CCOc1ccc(C(=O)NC2=NCCS2)cc1	1	4	43	.	.	1
Cc1c(C(=O)c2ccc(F)cc2F)c2ccccn2c1CCc1ccccn1	.	.	.	-1	-27	.
